Among the data in ChEMBL document CHEMBL3853336, “Novel selective glucocorticoid receptor agonists (SEGRAs) with a covalent warhead for long-lasting inhibition” (Bioorg Med Chem Lett, 2016) are inhibition values, retold here.

For assay [1], the target named is T1, Glucocorticoid receptor (Homo sapiens) (UniProt P04150).
T1 sequence (whole entry): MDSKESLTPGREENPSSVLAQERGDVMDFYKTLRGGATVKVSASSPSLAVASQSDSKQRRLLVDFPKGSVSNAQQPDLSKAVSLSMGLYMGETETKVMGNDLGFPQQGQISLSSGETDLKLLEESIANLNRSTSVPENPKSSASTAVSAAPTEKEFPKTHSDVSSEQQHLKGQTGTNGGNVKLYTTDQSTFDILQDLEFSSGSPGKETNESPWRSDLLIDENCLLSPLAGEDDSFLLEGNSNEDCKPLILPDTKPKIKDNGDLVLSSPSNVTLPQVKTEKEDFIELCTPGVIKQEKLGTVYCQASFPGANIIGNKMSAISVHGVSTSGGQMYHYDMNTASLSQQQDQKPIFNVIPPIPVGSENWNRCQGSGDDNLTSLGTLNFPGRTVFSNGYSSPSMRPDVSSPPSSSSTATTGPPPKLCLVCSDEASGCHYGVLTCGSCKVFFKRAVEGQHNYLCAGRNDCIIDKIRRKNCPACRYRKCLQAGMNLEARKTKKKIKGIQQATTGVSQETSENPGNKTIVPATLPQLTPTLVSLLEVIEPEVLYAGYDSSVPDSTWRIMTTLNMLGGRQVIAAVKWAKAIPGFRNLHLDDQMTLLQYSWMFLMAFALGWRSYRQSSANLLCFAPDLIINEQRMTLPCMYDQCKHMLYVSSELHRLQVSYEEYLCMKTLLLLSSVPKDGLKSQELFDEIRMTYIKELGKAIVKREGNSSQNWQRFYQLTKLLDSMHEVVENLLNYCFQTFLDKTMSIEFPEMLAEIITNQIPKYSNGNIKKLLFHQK
The assay can be described thus: Displacement of [3H]-dexamethasone from human GR receptor at 1 uM relative to control. The method in brief: (§1)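 Human GR radioligand binding with soluble receptor from IM-9 cells and 1.5 nM [3H]-dexamethasone, with test ligand at 1 µM or 0.1 µM. Specific binding reported as % inhibition of control, in duplicate.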
(Displacement assays read how much labelled ligand stays bound in the presence of the test substance.)

The target of assay [2] is T1, Glucocorticoid receptor (Homo sapiens). The assay can be described thus: Displacement of [3H]-dexamethasone from human GR receptor at 0.1 uM relative to control. An outline of the steps: as §1
The target is the same in assay [3]. The assay can be described thus: Displacement of [3H]-dexamethasone from GR receptor in human IM-9 cytosolic extracts at 100 nM preincubated for 6 hrs followed by washout and second incubation with [3H]-dexamethasone for 1 hr relative to control. The method in brief:
(§2)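 IM-9 cytosol (240 µg/assay) preincubated 6 h with ligand (100 nM, or 60 nM for cortisol). Unbound ligand was stripped with activated charcoal and centrifugation, then 3 nM [3H]-dexamethasone was added. Binding was read after 1, 2, 3, 4, 16 or 24 h of second incubation as % inhibition of control specific binding, in duplicate.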

Assay [4] shares this target. The assay can be described thus: Displacement of [3H]-dexamethasone from GR receptor in human IM-9 cytosolic extracts at 100 nM preincubated for 6 hrs followed by washout and second incubation with [3H]-dexamethasone for 2 hrs relative to control. An outline of the steps: as §2
Assay [5] shares this target. The assay can be described thus: Displacement of [3H]-dexamethasone from GR receptor in human IM-9 cytosolic extracts at 100 nM preincubated for 6 hrs followed by washout and second incubation with [3H]-dexamethasone for 3 hrs relative to control. An outline of the steps: as §2
For assay [6] the target is unchanged. As to the kind of experiment: Displacement of [3H]-dexamethasone from GR receptor in human IM-9 cytosolic extracts at 100 nM preincubated for 6 hrs followed by washout and second incubation with [3H]-dexamethasone for 4 hrs relative to control. The method in brief: as §2
The target is the same in assay [7]. The assay can be described thus: Displacement of [3H]-dexamethasone from GR receptor in human IM-9 cytosolic extracts at 100 nM preincubated for 6 hrs followed by washout and second incubation with [3H]-dexamethasone for 16 hrs relative to control. The method in brief: as §2
The target is the same in assay [8]. The assay can be described thus: Displacement of [3H]-dexamethasone from GR receptor in human IM-9 cytosolic extracts at 100 nM preincubated for 6 hrs followed by [3H]-dexamethasone addition relative to control.
Assay [9] shares this target. The assay can be described thus: Displacement of [3H]-dexamethasone from GR receptor in human IM-9 cytosolic extracts using buffer solution without beta-mercaptoethanol at 100 nM preincubated for 6 hrs followed by washout and second incubation with [3H]-dexamethasone for 4 hrs relative to control. The method in brief: (§3)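 Repeat of the wash-out protocol in buffers free of β-mercaptoethanol, with a second batch of dexamethasone mesylate. IM-9 cytosol (240 µg/assay) preincubated 6 h at 100 nM (cortisol 60 nM), charcoal-stripped and centrifuged, then given 3 nM [3H]-dexamethasone. Binding was read before wash-out or at 1–24 h as % inhibition of control, in duplicate.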

Assay [10] shares this target. The assay can be described thus: Displacement of [3H]-dexamethasone from GR receptor in human IM-9 cytosolic extracts using buffer solution without beta-mercaptoethanol at 100 nM preincubated for 6 hrs followed by washout and second incubation with [3H]-dexamethasone for 16 hrs relative to control. An outline of the steps: as §3
Assay [11] shares this target. As to the kind of experiment: Displacement of [3H]-dexamethasone from GR receptor in human IM-9 cytosolic extracts using buffer solution without beta-mercaptoethanol at 100 nM preincubated for 6 hrs followed by washout and second incubation with [3H]-dexamethasone for 24 hrs relative to control. The method in brief: as §3
Assay [12] has the same target. The assay can be described thus: Displacement of [3H]-dexamethasone from GR receptor in human IM-9 cytosolic extracts using buffer solution without beta-mercaptoethanol at 100 nM preincubated for 6 hrs followed by [3H]-dexamethasone addition relative to control. The method in brief:
as §3

The target is the same in assay [13]. As to the kind of experiment: Displacement of [3H]-dexamethasone from GR receptor in human IM-9 cytosolic extracts at 60 nM preincubated for 6 hrs followed by washout and second incubation with [3H]-dexamethasone for 1 hr relative to control. The method in brief:
as §2

Assay [14] has the same target. The assay can be described thus: Displacement of [3H]-dexamethasone from GR receptor in human IM-9 cytosolic extracts at 60 nM preincubated for 6 hrs followed by washout and second incubation with [3H]-dexamethasone for 2 hrs relative to control. An outline of the steps: as §2
The target is the same in assay [15]. The assay can be described thus: Displacement of [3H]-dexamethasone from GR receptor in human IM-9 cytosolic extracts at 60 nM preincubated for 6 hrs followed by washout and second incubation with [3H]-dexamethasone for 3 hrs relative to control. The method in brief: as §2
The target is the same in assay [16]. As to the kind of experiment: Displacement of [3H]-dexamethasone from GR receptor in human IM-9 cytosolic extracts at 60 nM preincubated for 6 hrs followed by washout and second incubation with [3H]-dexamethasone for 4 hrs relative to control. An outline of the steps:
as §2

Assay [17] has the same target. As to the kind of experiment: Displacement of [3H]-dexamethasone from GR receptor in human IM-9 cytosolic extracts at 60 nM preincubated for 6 hrs followed by washout and second incubation with [3H]-dexamethasone for 16 hrs relative to control. An outline of the steps: as §2
The target is the same in assay [18]. As to the kind of experiment: Displacement of [3H]-dexamethasone from GR receptor in human IM-9 cytosolic extracts at 60 nM preincubated for 6 hrs followed by washout and second incubation with [3H]-dexamethasone for 24 hrs relative to control. An outline of the steps:
as §2

Assay [19] has the same target. As to the kind of experiment: Displacement of [3H]-dexamethasone from GR receptor in human IM-9 cytosolic extracts at 60 nM preincubated for 6 hrs followed by [3H]-dexamethasone addition relative to control.
For assay [20] the target is unchanged. The assay can be described thus: Displacement of [3H]-dexamethasone from GR receptor in human IM-9 cytosolic extracts using buffer solution without beta-mercaptoethanol at 60 nM preincubated for 6 hrs followed by washout and second incubation with [3H]-dexamethasone for 16 hrs relative to control. The method in brief: as §3
Assay [21] has the same target. As to the kind of experiment: Displacement of [3H]-dexamethasone from GR receptor in human IM-9 cytosolic extracts using buffer solution without beta-mercaptoethanol at 60 nM preincubated for 6 hrs followed by washout and second incubation with [3H]-dexamethasone for 24 hrs relative to control. An outline of the steps:
as §3

For assay [22] the target is unchanged. As to the kind of experiment: Displacement of [3H]-dexamethasone from GR receptor in human IM-9 cytosolic extracts using buffer solution without beta-mercaptoethanol at 60 nM preincubated for 6 hrs followed by [3H]-dexamethasone addition relative to control. An outline of the steps:
as §3

Assay [23] has the same target. As to the kind of experiment: Displacement of [3H]-dexamethasone from GR receptor in human IM-9 cytosolic extracts at 100 nM preincubated for 6 hrs followed by washout and second incubation with [3H]-dexamethasone for 24 hrs relative to control. The method in brief: as §2
For assay [24] the target is unchanged. As to the kind of experiment: Displacement of [3H]-dexamethasone from GR receptor in human IM-9 cytosolic extracts using buffer solution without beta-mercaptoethanol at 100 nM preincubated for 6 hrs followed by washout and second incubation with [3H]-dexamethasone for 1 hr relative to control. The method in brief: as §3
Assay [25] shares this target. The assay can be described thus: Displacement of [3H]-dexamethasone from GR receptor in human IM-9 cytosolic extracts using buffer solution without beta-mercaptoethanol at 100 nM preincubated for 6 hrs followed by washout and second incubation with [3H]-dexamethasone for 3 hrs relative to control. The method in brief: as §3
Assay [26] has the same target. As to the kind of experiment: Displacement of [3H]-dexamethasone from GR receptor in human IM-9 cytosolic extracts using buffer solution without beta-mercaptoethanol at 100 nM preincubated for 6 hrs followed by washout and second incubation with [3H]-dexamethasone for 2 hrs relative to control. An outline of the steps:
as §3

What is called inhibition is the relative decrease from the control value, in per cent.

Take `C=CC(=O)Nc1ccc(Cl)c(C(=O)N(CC)CC(O)(CNC(=O)c2cnn(-c3ccc(F)cc3)c2N)C(F)(F)F)c1Cl` (configuration not stated): the inhibition worked out at 96% in assay [1]; 74% in assay [2]; 21% in [3]; 17% in assay [4]; 24% in assay [5]; 6% in assay [6]. The inhibition is 31% in assay [7]; 74% in assay [8]; -10% in assay [9]; -5% in [10]; -2% in assay [11]; 74% in assay [12].

As for `C[C@]12CCC(=O)C=C1CC[C@@H]1[C@@H]2[C@@H](O)C[C@@]2(C)[C@H]1CC[C@]2(O)C(=O)CO`, the inhibition in [13] was 3%; in assay [14], 6%; in [15], 4%; in assay [16], -1%; in assay [17] it was 5%; in assay [18], 12%. In addition, the inhibition was 69% in [19], 16% in assay [20], -8% in [21] and 69% in assay [22].

As to `C[C@@H]1C[C@H]2[C@@H]3CCC4=CC(=O)C=C[C@]4(C)[C@@]3(F)[C@@H](O)C[C@]2(C)[C@@]1(O)C(=O)COS(C)(=O)=O`, the inhibition in [3] was determined as 7%; in assay [4] it was 3%; in assay [5], 7%; in [7], 13%; in [23] it was 23%; in assay [8], 93%. In addition, the inhibition in assay [24] was 3%; in [25], -2%; in assay [9], 3%; in [10], 46%; in assay [11] it was 13%; in [12], 93%.

For `CCN(CC(O)(CNC(=O)c1cnn(-c2ccc(F)cc2)c1N)C(F)(F)F)C(=O)c1c(Cl)ccc(NC(=O)CCl)c1Cl` (configuration not stated), the inhibition was 92% in assay [1]; 78% in assay [2]; -4% in [3]; 1% in assay [7]; 2% in assay [23]; 78% in assay [8]. The inhibition in assay [24] was -1%; in [26] it was -8%; in [25] it was -6%; in assay [9], 0%; in assay [10], 37%; in assay [11], 8%. Moreover, the inhibition in [12] was determined as 78%.
